Source: ChEMBL document CHEMBL4145617, “Chloramphenicol Derivatives with Antibacterial Activity Identified by Functional Metagenomics” (2018)
In brackets after ≈: the same amount, converted by molar mass. Activity calls are given as the source filed them. The rule behind the calls is not given here.

How the values were obtained:
Escherichia coli = test: Antimicrobial activity against Escherichia coli ATCC 2452 at 200 ug/ml by Alamar blue based CLSI method; format: functional, organism-based
Staphylococcus aureus [1] = test: Antimicrobial activity against methicillin-resistant Staphylococcus aureus ATCC 1708 at 200 ug/ml by Alamar blue based CLSI method; format: functional, organism-based
Summary of the method: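 S. aureus ATCC 1708 tested by a modified CLSI method. Samples were dissolved in DMSO and serially diluted in 20% DMSO/saline, and final test concentrations were 1/100th of the DMSO stock. MIC was taken as the lowest concentration with no detectable growth.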

Pseudomonas aeruginosa = test: Antimicrobial activity against Pseudomonas aeruginosa ATCC 2108 at 200 ug/ml by Alamar blue based CLSI method; format: functional, organism-based
[2] = tested on: Mycobacterium tuberculosis; test: Antimycobacterial activity against Mycobacterium tuberculosis ATCC 25177 after 5 days by Alamar blue based CLSI method; format: functional; settings: H37Ra, 120 h
Staphylococcus aureus [3] = test: Growth inhibition of Staphylococcus aureus EAMC30 at 62.5 ug/ml by Alamar blue based CLSI method relative to control; format: functional; settings: read-out: GI
[4] = tested on: Mycobacterium intracellulare; test: Antimycobacterial activity against Mycobacterium intracellulare ATCC 23068 after 70 to 74 hrs by Alamar blue based CLSI method; format: functional

SMILES	Activity (Escherichia coli)	Activity (Staphylococcus aureus [1])	Activity (Pseudomonas aeruginosa)	MIC [2] [µg/mL]	inhibition of growth at 62.5 µg/mL (Staphylococcus aureus [3]) [%]	MIC [4] [µg/mL]
CCC(=O)OC[C@@H](NC(=O)C(Cl)Cl)[C@H](OC(C)=O)c1ccc([N+](=O)[O-])cc1	inactive	inactive	inactive			
O=C(O[C@H](c1ccc([N+](=O)[O-])cc1)[C@@H](CO)NC(=O)C(Cl)Cl)c1ccc([N+](=O)[O-])cc1				50 (≈ 106 µM)	59	12.5 (≈ 26.5 µM)
CC(=O)O[C@H](c1ccc([N+](=O)[O-])cc1)[C@@H](CO)NC(=O)C(Cl)Cl						25 (≈ 68.5 µM)
O=C(/C=C/c1ccccc1)O[C@H](c1ccc([N+](=O)[O-])cc1)[C@@H](CO)NC(=O)C(Cl)Cl					35	
CCCC(=O)OC[C@@H](NC(=O)C(Cl)Cl)[C@H](O)c1ccc([N+](=O)[O-])cc1	inactive	inactive	inactive		36	
CC(=O)OC[C@@H](NC(=O)C(Cl)Cl)[C@H](O)c1ccc([N+](=O)[O-])cc1	inactive	inactive	inactive		15	25 (≈ 68.5 µM)
CCCC(=O)OC[C@@H](NC(=O)C(Cl)Cl)[C@H](OC(=O)CCC)c1ccc([N+](=O)[O-])cc1	inactive	inactive	inactive		11	
CCC(=O)OC[C@@H](NC(=O)C(Cl)Cl)[C@H](OC(=O)CC)c1ccc([N+](=O)[O-])cc1	inactive	inactive	inactive		40	
O=C(N[C@H](CO)[C@H](O)c1ccc([N+](=O)[O-])cc1)C(Cl)Cl [CHLORAMPHENICOL]				> 100		25 (≈ 77.4 µM)
CCC(=O)OC[C@@H](NC(=O)C(Cl)Cl)[C@H](O)c1ccc([N+](=O)[O-])cc1	inactive	inactive	inactive		72	
CCCC(=O)OC[C@@H](NC(=O)C(Cl)Cl)[C@H](OC(=O)CC)c1ccc([N+](=O)[O-])cc1	inactive	inactive	inactive			
CCCC(=O)O[C@H](c1ccc([N+](=O)[O-])cc1)[C@@H](COC(=O)CC)NC(=O)C(Cl)Cl	inactive	inactive	inactive			
CC(=O)OC[C@@H](NC(=O)C(Cl)Cl)[C@H](OC(C)=O)c1ccc([N+](=O)[O-])cc1	inactive	inactive	inactive			
